# According to PMC5115981 (Cancer chemotherapy and pharmacology, 2016):
# Test: Mouse liver microsome incubation for glucuronide metabolism
# Assay type: in vitro ADME
# Conditions: mouse liver microsomes 0.25 mg/mL, alamethicin, UDPGA
# Procedure, shortened: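 Glucuronidation incubation used microsomes from female heterozygous Foxn1nu/Foxn1+ mouse liver. Mix: 0.1 M phosphate (pH 7.4), 0.25 mg/mL microsomal protein, 25 µg/mL alamethicin, 50 mM Tris-HCl, 10 mM MgCl2 and 1,000 ng/mL drug. A mix without UDPGA served as negative control. Samples were analysed twice: SRM monitoring of the m/z 613 glucuronide channel, then MRM quantitation of parent depletion against a curve in buffer with 0.25 mg/mL BSA. Parent expressed relative to time 0.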
structure (smiles),measurement,value
"COc1ccc(C2=Nn3c(nnc3-c3cc(-c4ccc(Cl)cc4)n[nH]3)SC2C)cc1 (stereo not shown) [UPCDC-10205, 3-(3-(4-chlorophenyl)-1H-pyrazole-5-yl)-6-(4-methoxyphenyl)-7-methyl-7H-[1,2,4]triazolo[3,4-b][1,3,4]thiadiazine]",UPCDC-10205 remaining relative to time 0 after 60 min,67%
